{"source": "ChEMBL document CHEMBL1141604", "about": "“Benzenesulfonamide indole inhibitors of cytosolic phospholipase A2alpha: optimization of in vitro potency and rat pharmacokinetics for oral efficacy” (Bioorg Med Chem, 2008)", "key": {"[1]": {"experiment": "Inhibition of human cPLA2-alpha assessed as cleavage of 7-hydroxycoumarinyl-gamma-linolenate", "summary_of_the_method": "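Substrate 90 µM GLU with 120 µM DTPC. Compounds in DMSO tested in duplicate. Fluorescence (ex 355/em 460 nm) read every 4 min for 84 min; inhibition from slope. IC50 averaged from at least two independent runs.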"}, "[2]": {"experiment": "Inhibition of cPLA2-alpha in Sprague-Dawley rat whole blood assay in presence of A23187", "format": "tissue-based", "summary_of_the_method": "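Heparinized blood from male Sprague-Dawley rats, taken by cardiac puncture. Preincubated 15 min at 37 °C with compound in DMSO, then stimulated 10 min at 37 °C with 5 µM A23187 (final). Stopped with 20 mM EDTA; plasma precipitated with cold methanol at −80 °C. TXB2 measured by immunoassay; IC50 values averaged from at least two independent runs.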"}, "[3]": {"experiment": "Clearance in Sprague-Dawley rat at 2 mg/kg, iv", "format": "ADME, organism-based", "set-up": "dose 2 mg/kg, route intravenous", "conditions": "in vivo", "summary_of_the_method": "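Male Sprague-Dawley rats, 200–300 g, n = 3, given a single 2 mg/kg tail-vein bolus in 50% PEG-400/50% DMSO. Blood drawn via jugular cannula over 24 h and plasma acidified with HCl. Plasma levels measured by LC/MS/MS after acetonitrile precipitation with internal standard; quantitation limit 5 ng/mL. Clearance from non-compartmental analysis.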"}, "[4]": {"experiment": "Oral bioavailability in Sprague-Dawley rat at 25 mg/kg administered through MC/TW formulation", "format": "ADME, organism-based", "conditions": "in vivo", "summary_of_the_method": "(§1)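 Overnight-fasted male Sprague-Dawley rats (n = 3) gavaged in MC/TW or Phosal vehicle; compound at 37.5 mg/mL, diluted with water, dosed at 4 mL/kg. Jugular blood taken over 24 h; plasma analysed by LC/MS/MS. F calculated as the dose-normalized oral/iv AUC ratio, iv reference 2 mg/kg.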"}, "Ovis aries [5]": {"system": "Ovis aries", "experiment": "Effect on Ascaris suum-induced early phase-bronchoconstriction in naturally sensitized sheep model assessed as increase in specific lung resistance at 3 mg/kg, po bid for 2 days", "format": "functional", "summary_of_the_method": "(§2)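 Naturally sensitized sheep challenged via the airways with Ascaris suum antigen. Pulmonary resistance recorded breath by breath using the esophageal balloon technique. Oral doses given in Phosal stock diluted with water, 0.25 mL/kg. Dosing BID before challenge and on challenge day, 2 h before and 8 h after. Early and late responses expressed as mean maximum % increase in specific lung resistance, compared with each sheep's historical control.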"}, "Ovis aries [6]": {"system": "Ovis aries", "experiment": "Effect on Ascaris suum-induced early phase-bronchoconstriction in naturally sensitized sheep model assessed as increase in specific lung resistance at 1 mg/kg, po bid for 5 days", "format": "functional", "summary_of_the_method": "as §2"}, "Ovis aries [7]": {"system": "Ovis aries", "experiment": "Effect on Ascaris suum-induced late phase-bronchoconstriction in naturally sensitized sheep model assessed as increase in specific lung resistance at 10 mg/kg, iv bid for 1 day", "format": "functional"}, "Ovis aries [8]": {"system": "Ovis aries", "experiment": "Effect on Ascaris suum-induced late phase-bronchoconstriction in naturally sensitized sheep model assessed as increase in specific lung resistance at 3 mg/kg, po bid for 2 days", "format": "functional", "summary_of_the_method": "as §2"}, "Ovis aries [9]": {"system": "Ovis aries", "experiment": "Effect on Ascaris suum-induced late phase-bronchoconstriction in naturally sensitized sheep model assessed as increase in specific lung resistance at 1 mg/kg, po bid for 5 days", "format": "functional", "summary_of_the_method": "as §2"}, "[10]": {"experiment": "Oral bioavailability in Sprague-Dawley rat at 25 mg/kg administered through Phosal formulation", "format": "ADME, organism-based", "conditions": "in vivo", "summary_of_the_method": "as §1"}, "[11]": {"experiment": "Clearance in Beagle dog at 2 mg/kg, iv", "format": "ADME, organism-based, Canis lupus familiaris", "set-up": "dose 2 mg/kg, route intravenous", "conditions": "in vivo", "summary_of_the_method": "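Male Beagle dogs, 8.5–13.0 kg, n = 3, fasted overnight, given 2 mg/kg iv in 20% DMSO/80% PEG-200. Saphenous blood sampled over 24 h and plasma acidified to about pH 4. Analysed by LC/MS/MS with internal standard. Clearance by non-compartmental methods.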"}, "[12]": {"experiment": "Oral bioavailability in Beagle dog at 5 mg/kg administered through MC/TW formulation", "format": "ADME, organism-based, Canis lupus familiaris", "conditions": "in vivo", "summary_of_the_method": "(§3)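 Fasted male Beagle dogs (n = 3) dosed orally in MC/TW or Phosal formulation, volume 4 or 6 mL/kg. Saphenous plasma collected over 24 h and measured by LC/MS/MS. F calculated as the dose-normalized oral/iv AUC ratio against 2 mg/kg iv.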"}, "[13]": {"experiment": "Oral bioavailability in Beagle dog at 5 mg/kg administered through Phosal formulation", "format": "ADME, organism-based, Canis lupus familiaris", "conditions": "in vivo", "summary_of_the_method": "as §3"}, "[14]": {"experiment": "Binding affinity at human cPLA2-alpha by isothermal calorimetry", "summary_of_the_method": "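ITC at 30 °C. Purified human cPLA2α dialyzed into 50 mM Hepes pH 7.4, 0.3 mM EDTA, 1 mM CaCl2, 300 mM KCl. Cell held 2.5 µM protein with 1% DMSO and 940 µM Triton X-100. Syringe held 78.5 µM compound in matching buffer; twenty 10 µL injections. Buffer-only titration subtracted as background; single-site fit gave Kd and stoichiometry.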"}, "[15]": {"molecular_target": "T1, Prostaglandin G/H synthase 2 (Homo sapiens) (UniProt P35354)", "T1 sequence (whole entry)": "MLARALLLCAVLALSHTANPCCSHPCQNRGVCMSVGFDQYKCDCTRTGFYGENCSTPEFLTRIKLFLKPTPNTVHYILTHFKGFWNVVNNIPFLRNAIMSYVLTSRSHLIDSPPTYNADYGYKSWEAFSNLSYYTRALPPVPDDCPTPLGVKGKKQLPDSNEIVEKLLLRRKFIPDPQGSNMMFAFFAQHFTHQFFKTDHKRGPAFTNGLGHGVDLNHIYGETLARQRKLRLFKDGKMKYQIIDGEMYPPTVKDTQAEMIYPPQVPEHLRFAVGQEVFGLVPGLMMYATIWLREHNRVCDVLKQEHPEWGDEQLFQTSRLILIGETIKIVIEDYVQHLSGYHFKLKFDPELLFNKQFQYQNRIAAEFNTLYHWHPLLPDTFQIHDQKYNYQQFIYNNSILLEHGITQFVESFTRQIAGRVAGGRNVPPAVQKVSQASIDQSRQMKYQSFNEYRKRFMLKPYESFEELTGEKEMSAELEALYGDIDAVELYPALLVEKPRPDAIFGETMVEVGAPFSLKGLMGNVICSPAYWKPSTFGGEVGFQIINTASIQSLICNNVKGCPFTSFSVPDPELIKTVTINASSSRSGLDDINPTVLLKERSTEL", "experiment": "Inhibition of COX2 at 100 uM"}, "[16]": {"molecular_target": "Prostaglandin G/H synthase 1 (Homo sapiens) (UniProt P23219)", "sequence (P23219 whole entry)": "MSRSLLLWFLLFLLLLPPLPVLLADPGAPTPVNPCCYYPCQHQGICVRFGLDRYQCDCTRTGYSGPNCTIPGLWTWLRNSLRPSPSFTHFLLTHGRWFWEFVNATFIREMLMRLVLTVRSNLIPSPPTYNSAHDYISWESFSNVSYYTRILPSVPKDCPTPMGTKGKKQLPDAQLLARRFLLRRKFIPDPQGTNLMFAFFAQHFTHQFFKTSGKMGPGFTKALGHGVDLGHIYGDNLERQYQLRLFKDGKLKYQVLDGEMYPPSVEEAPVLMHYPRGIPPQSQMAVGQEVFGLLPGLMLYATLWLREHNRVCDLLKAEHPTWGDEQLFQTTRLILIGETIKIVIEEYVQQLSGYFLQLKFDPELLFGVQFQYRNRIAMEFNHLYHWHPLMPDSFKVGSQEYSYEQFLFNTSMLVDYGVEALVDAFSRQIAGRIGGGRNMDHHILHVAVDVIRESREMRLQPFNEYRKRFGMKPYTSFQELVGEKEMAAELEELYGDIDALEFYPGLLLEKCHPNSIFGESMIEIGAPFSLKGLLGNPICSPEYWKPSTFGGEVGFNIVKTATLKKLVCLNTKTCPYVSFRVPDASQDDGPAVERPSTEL", "experiment": "Inhibition of COX1 at 100 uM"}, "[17]": {"experiment": "Selectivity for human cPLA2-alpha over COX1"}, "[18]": {"experiment": "Selectivity for human cPLA2-alpha over COX2"}, "Blood [19]": {"system": "Blood", "experiment": "Inhibition of TXB2 production in human whole blood assay", "format": "functional, tissue-based", "summary_of_the_method": "(§4)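 Heparinized blood from healthy male volunteers (3 donors). Aliquots preincubated 15 min at 37 °C with compound in DMSO, then stimulated 15 min with 30 µM A23187 (final). Reaction stopped with 20 mM EDTA; plasma proteins precipitated with cold methanol. TXB2, LTB4, PGE2 and PGF2α measured by immunoassay kit; IC50 derived.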"}, "Blood [20]": {"system": "Blood", "experiment": "Inhibition of LTB4 production in human whole blood assay", "format": "functional, tissue-based", "summary_of_the_method": "as §4"}, "Blood [21]": {"system": "Blood", "experiment": "Inhibition of PGE2 production in human whole blood assay", "format": "functional, tissue-based", "summary_of_the_method": "as §4"}, "Blood [22]": {"system": "Blood", "experiment": "Inhibition of PGF2-alpha production in human whole blood assay", "format": "functional, tissue-based", "summary_of_the_method": "as §4"}, "Rattus norvegicus [23]": {"system": "Rattus norvegicus", "experiment": "Antiinflammatory activity against carrageenan-induced paw edema in Sprague-Dawley rat assessed as decrease in paw volume at 25 mg/kg, po administered through Phosal formulation", "format": "functional", "set-up": "scale not given: the % may be the effect or the level left", "summary_of_the_method": "(§5)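 Male Sprague-Dawley rats, 190–250 g, n = 10 per group, housed 1 week beforehand. Left hind paw volume measured by plethysmometer before oral dosing in Phosal or MC/TW (0.5% methylcellulose, 2% Tween 80) vehicle. Two hours after dosing, 60 µL of 1% carrageenan in saline injected subplantar. Paw volume remeasured 3 h later; percent inhibition of swelling calculated versus vehicle.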"}, "Rattus norvegicus [24]": {"system": "Rattus norvegicus", "experiment": "Antiinflammatory activity against carrageenan-induced paw edema in Sprague-Dawley rat decrease in paw volume at 25 mg/kg, po administered through MC/TW formulation", "format": "functional", "set-up": "scale not given: the % may be the effect or the level left", "summary_of_the_method": "as §5"}, "Rattus norvegicus [25]": {"system": "Rattus norvegicus", "experiment": "Antiinflammatory activity against carrageenan-induced paw edema in Sprague-Dawley rat decrease in paw volume at 10 mg/kg, po administered through MC/TW formulation", "format": "functional", "set-up": "scale not given: the % may be the effect or the level left", "summary_of_the_method": "as §5"}, "Rattus norvegicus [26]": {"system": "Rattus norvegicus", "experiment": "Antiinflammatory activity against carrageenan-induced paw edema in Sprague-Dawley rat administered through MC/TW formulation", "format": "functional", "summary_of_the_method": "as §5"}, "Ovis aries [27]": {"system": "Ovis aries", "experiment": "Effect on Ascaris suum-induced early phase-bronchoconstriction in naturally sensitized sheep model assessed as increase in specific lung resistance at 10 mg/kg, iv bid for 1 day", "format": "functional"}}, "data": [{"compound": "O=C(O)c1ccc(CCCc2c(CCNS(=O)(=O)c3c(F)cccc3C(F)(F)F)n(C(c3ccccc3)c3ccccc3)c3ccc(Cl)cc23)cc1", "values": [{"measurement": "IC50", "setting": "[1]", "value": 65, "unit": "nM"}, {"measurement": "IC50", "setting": "[2]", "value": 100, "unit": "nM"}, {"measurement": "clearance", "setting": "[3]", "value": 14, "unit": "mL/min/kg"}, {"measurement": "bioavailability", "setting": "[4]", "value": 13, "unit": "%"}, {"measurement": "Activity", "setting": "Ovis aries [5]", "value": 379, "unit": "%"}, {"measurement": "Activity", "setting": "Ovis aries [6]", "value": 431, "unit": "%"}, {"measurement": "Activity", "setting": "Ovis aries [7]", "value": 29, "unit": "%"}, {"measurement": "Activity", "setting": "Ovis aries [8]", "value": 29, "unit": "%"}, {"measurement": "Activity", "setting": "Ovis aries [9]", "value": 68, "unit": "%"}, {"measurement": "bioavailability", "setting": "[10]", "value": 5, "unit": "%"}, {"measurement": "clearance", "setting": "[11]", "value": 1.4, "unit": "mL/min/kg"}, {"measurement": "bioavailability", "setting": "[12]", "value": 16, "unit": "%"}, {"measurement": "bioavailability", "setting": "[13]", "value": 13, "unit": "%"}, {"measurement": "Kd", "setting": "[14]", "value": 80, "unit": "nM"}, {"measurement": "inhibition", "setting": "[15]", "value": 9.9, "unit": "%"}, {"measurement": "inhibition", "setting": "[16]", "value": 45, "unit": "%"}, {"measurement": "Selectivity ratio", "setting": "[17]", "value": "> 1000"}, {"measurement": "Selectivity ratio", "setting": "[18]", "value": "> 1000"}, {"measurement": "IC50", "setting": "Blood [19]", "value": 120, "unit": "nM"}, {"measurement": "IC50", "setting": "Blood [20]", "value": 82, "unit": "nM"}, {"measurement": "IC50", "setting": "Blood [21]", "value": 60, "unit": "nM"}, {"measurement": "IC50", "setting": "Blood [22]", "value": 110, "unit": "nM"}, {"measurement": "Activity", "setting": "Rattus norvegicus [23]", "value": 16, "unit": "%"}, {"measurement": "Activity", "setting": "Rattus norvegicus [24]", "value": 44, "unit": "%"}, {"measurement": "Activity", "setting": "Rattus norvegicus [25]", "value": 34, "unit": "%"}, {"measurement": "ED50", "setting": "Rattus norvegicus [26]", "value": "< 10", "unit": "mg/kg"}, {"measurement": "Activity", "setting": "Ovis aries [27]", "value": 346, "unit": "%"}]}]}
